Bioassay records as filed in PubChem.
An excerpt weighted towards active compounds, which were near 1.5% of everything screened.
APJ antag = APJ receptor antagonism. inhibition, % at 20 µM. CHO-K1 APJ beta-arrestin complementation, luminescence. 330,000 compounds, 0.32% hits. AID 2521;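 active = inhibition above about 40% at 20 µM, limit read from the data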;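 also: cells challenged with 10 nM apelin-13 agonist together with compound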
CCR6 antagonist = antagonists of human CCR6 receptor; 340,000 compounds, 0.49% hits; P51684; CHO-K1 CCR6 PathHunter beta-arrestin, luminescence, CCL20-stimulated; inhibition, % at 20 µM;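 active = compounds whose inhibition of the agonist-driven luminescence signal at 20 µM reaches about 50%, limit read from the data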;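 also: cells stimulated with CCL20 at 14 nM final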
APJ ag = activates the human apelin receptor APJ | CHO-K1 APJ PathHunter beta-arrestin, luminescence; 0% DMSO wells, 100% apelin | activation, % at 20 µM | 330,000 compounds, 0.11% hits | AID 2520;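 active = activation more than six SD over the plate average, tested at 20 µM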
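Assay system: CHO-K1 cells stably expressing ProLink-tagged human APJ and arrestin–beta-gal acceptor. Compound dosing: 20 µM single point, 1% DMSO. Times: 16-18 h seeding, 90 min dark compound exposure, 60 min detection. Detection: beta-gal luminescence. Evaluation: APJ–arrestin association signal. Controls: negative DMSO alone, positive Apelin-13 at 10 nM.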
CXCR6 block = inhibitors of human CXCR6 receptor | CHO-K1 PathHunter CXCR6 beta-arrestin, luminescence | AID 602244 | O00574 | inhibition, % at 20 µM | 360,000 compounds, 0.36% hits; in the data active = inhibition above about 34%, passing the limit was not always enough;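 also: antagonist mode with CXCL16 agonist at 10 nM final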
Target sequence (O00574 whole entry, looked up): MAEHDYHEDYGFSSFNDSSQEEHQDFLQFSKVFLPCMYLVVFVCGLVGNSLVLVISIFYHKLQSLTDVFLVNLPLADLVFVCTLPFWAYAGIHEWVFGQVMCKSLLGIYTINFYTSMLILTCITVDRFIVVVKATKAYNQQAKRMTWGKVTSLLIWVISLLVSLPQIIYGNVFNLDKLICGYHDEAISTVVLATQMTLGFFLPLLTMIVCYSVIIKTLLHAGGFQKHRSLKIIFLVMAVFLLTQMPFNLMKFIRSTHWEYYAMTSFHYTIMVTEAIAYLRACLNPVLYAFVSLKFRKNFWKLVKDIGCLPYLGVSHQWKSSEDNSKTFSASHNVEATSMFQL
EBI2 antag = blocks human EBI2 receptor beta-arrestin signaling | P32249 | EBI2 beta-arrestin recruitment, luminescence, 7a,25-OHC stimulated | inhibition, % at 5 µM | 360,000 compounds, 0.81% hits; in the data active = inhibition above about 38%;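 also: enzyme fragment complementation signal reports receptor beta-arrestin coupling in cells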
A number is an active result; 0 = inactive; - = no result given.

SMILES	APJ antag	CCR6 antagonist	APJ ag	CXCR6 block	EBI2 antag
CCCCCCCCCCCCC/C=C/[C@@H](O)[C@@H](N)CO	0	67	0	0	0
Cc1ccc(O)c(N=Nc2nccs2)c1	0	-	0	52	0
O=C(/C=C/c1ccc2c(c1)OCCO2)N1CCN(c2ccc(F)cc2)CC1	0	0	0	0	44
Cc1ccc2c(c1)c1ccc3c(c1n2C)C(=O)C=CC3=O	0	106	0	60	0
Cc1ccc(C(=O)C=Cc2cccc(C)c2)cc1	-	0	-	0	0
COc1ccc(N2CCN(C(=O)c3oc4ccccc4c3C)CC2)cc1	0	0	0	0	0
O=c1c2ccccc2n(Cc2ccc(Cl)cc2)c(=O)n1Cc1ccco1	0	0	0	0	77
CCOC(=O)COc1ccc2ccccc2c1/C=C/[N+](=O)[O-]	-	75	-	0	0
CC(C)CN=Cc1c(O)c([N+](=O)[O-])cc2oc3c(c12)CCCC3	0	0	0	0	0
CCc1ccc(C(=O)N/N=C(\C)c2cccnc2)s1	0	0	0	0	0
COC(=O)c1cc(C)sc1NC(=O)C1CC=CCC1C(=O)O (stereo not drawn)	0	0	0	0	0
CCOC(=O)COc1ccc(/C=C/[N+](=O)[O-])c(OCC(=O)OCC)c1	0	55	0	0	0
O=C1Nc2ccccc2C(=O)N(Cc2ccccc2)C1C(=O)NC1CC1 (stereo not drawn)	-	-	-	-	0
O=C(c1ccc(Cl)cc1)N1CCN(c2ccnc3cc(Cl)ccc23)CC1	-	0	-	0	51
O=C(NCc1cccs1)C1CC(=O)N(c2ccccc2)C1 (stereo not drawn)	0	0	0	0	0
CS(=O)(=O)c1sc(C#N)c2c1C(=O)CC(c1ccccc1)C2 (stereo not drawn)	84	92	0	91	66
COc1ccc(/C=C/C(=O)OCC(=O)N(C)c2c(N)n(Cc3ccccc3)c(=O)[nH]c2=O)cc1OC	0	0	0	0	0
O=C(N/N=C\c1cn(-c2ccccc2)nc1-c1ccccc1)c1ccc(Br)o1	0	0	0	0	0
Oc1cccc2ccc(/C=C/c3ccccc3Br)nc12	0	62	0	0	0
CC(=O)Nc1cccc(OCC(O)Cn2cnc3ccccc32)c1 (stereo not drawn)	0	0	0	0	0
COc1ccccc1-c1cc(C(F)(F)F)nc(S(=O)(=O)CCCC(=O)NCc2ccc(F)cc2)n1	0	0	0	40	0
CCOc1ccc(C(=O)NC(=S)Nc2ccc(NC(=O)c3ccco3)c(C)c2)cc1[N+](=O)[O-]	0	50	0	0	0
COc1ccc(OCC(O)CNC(=O)c2ccc(OC)cc2)cc1 (stereo not drawn)	0	0	0	0	0
Cn1c(C(=O)N2CCN(c3ccccn3)CC2)cc2ccccc21	0	0	0	0	0
O=C(Oc1ccc2c(c1)OCO2)c1cccs1	0	0	0	0	0
SMILES	APJ antag	CCR6 antagonist	APJ ag	CXCR6 block	EBI2 antag
CC(C)c1c(O)ccc2c1CC[C@H]1C(C)(C)CCC[C@]21C	-	0	-	0	53
C/C(N=Nc1nc2ccccc2s1)=N\Nc1ccccc1O	0	65	0	50	0
O=C(N/N=C/c1ccc(-c2ccccc2Cl)o1)c1ccccc1	0	0	0	0	0
Nc1c(C(=O)NCC2CCCO2)sc2nc3c(c(-c4ccco4)c12)CC/C3=C\c1ccco1 (stereo not drawn)	-	0	-	0	0
COc1ccc(CN2CN(c3ccc(Cl)cc3)C(=O)N(n3cnnc3)C2)cc1	0	0	0	44	0
O=[N+]([O-])/C=C/c1c(OCc2ccccc2)ccc2ccccc12	0	-	0	36	0
Cc1ccc(C)c(N=Nc2nc3ccccc3n2C)c1	0	0	0	28	0
COc1ccc(C(=O)NCC(c2ccccc2)c2ccccc2)cc1S(=O)(=O)N1CCOCC1	-	0	-	0	0
C=CCn1c(N)c(C(=O)OC(C)(C)C)c2nc3ccccc3nc21	50	0	0	0	0
CCCn1nnc(NC(=S)NC(=O)C(C)(C)C)n1	0	0	0	0	0
COc1cccc(Oc2ccc(C(F)(F)F)cc2NC(=O)C2=COCCO2)c1	0	0	0	0	0
COc1ccc(NC(=O)c2nc(S(=O)(=O)Cc3cccc(C)c3)ncc2Cl)c(OC)c1	0	0	0	0	50
COc1cc2c(cc1OC)-c1cc(NCc3ccccn3)nc(=O)n1CC2	0	0	0	0	0
Cn1c2ccccc2c2ccc3c(c21)C(=O)C=CC3=O	-	109	-	70	0
CC1(C)Cc2c(ccc3ccccc23)/C(=C/C(=O)N2CCCCC2)N1	0	64	0	0	0
Cc1ccc(OCCCC(=O)Nc2ccc(S(=O)(=O)Nc3ccccn3)cc2)cc1	0	0	0	0	0
COc1cc2c(cc1[N+](=O)[O-])-c1ccc([N+](=O)[O-])cc1C2=NNC(N)=S	-	-	-	0	0
CCOC(=O)C1(CC)Oc2ccccc2C(c2ccc(OC)cc2)=C1C(=O)OC (stereo not drawn)	-	0	-	48	0
O=C1NC(=O)N(c2ccccc2)C1=O	0	0	0	0	0
COc1cc(/C=C/c2ccc3cccc(O)c3n2)c(Br)cc1O	0	-	0	0	0
CCCC(=O)N1CCN(c2ccc([N+](=O)[O-])cc2Cl)CC1	0	0	0	0	0
Cc1ccc(Nc2nc(-c3cccnc3)cs2)cc1Cl	0	0	0	0	48
CC(=O)OC(C)C1C2=C(C(=O)CC1(C)O)C(=O)c1c(ccc(-c3ccc4c(c3O)C(=O)C3=C(C4=O)C(C(C)OC(C)=O)C(C)(O)CC3=O)c1O)C2=O (stereo not drawn)	-	52	-	0	0
CCC(C)[C@H]1CNC(=S)N1CCc1cccc2ccccc12 (stereo partly drawn)	0	0	0	0	46
Cc1cc(Cl)ccc1OCCCC(=O)N1CCCCC1	0	0	0	0	0
SMILES	APJ antag	CCR6 antagonist	APJ ag	CXCR6 block	EBI2 antag
CC1=C(C#N)C(NC(=O)C2CCCCC2)(C(F)(F)F)C(=O)N1 (stereo not drawn)	0	0	0	0	0
Cc1ccc(N2C(=O)CC(NNC(=O)Cc3ccc(F)cc3)C2=O)cc1Cl (stereo not drawn)	0	0	0	0	0
O=C(/C=C/c1ccc(S(=O)(=O)N2CCOCC2)cc1)N1CCN(c2ccc(F)cc2)CC1	0	0	0	0	0
Nc1nn2c(-c3ccccc3)cc(=O)[nH]c2c1N=Nc1ccc(Br)cc1	-	0	-	41	0
COc1ccc(S(=O)(=O)n2cnc3ccccc32)cc1	0	0	0	0	0
CC1(C)C(=O)C=CC(=O)C(C)(C)C(=O)C=CC(=O)C(C)(C)C2=CC=C(O2)C(C)(C)C(=O)C=CC1=O	-	55	-	0	0
